This is an account of results in paper PMC2858585 (DNA and cell biology, 2008).

Series [1] concerns the target T1, Recombinant SPEH1 (Strongylocentrotus purpuratus, UniProt B2MWN2). Briefly: Hydrolysis of EETs and EpOMEs analyzed by LC-MS/MS, recombinant SPEH1. Type of series: biochemical. The conditions noted are these: natural substrates, adjusted for estimated purity.
In series [2] the test system is Recombinant CEEH1. The settings on record: natural substrates, ref Harris et al. (2008); cited from earlier work.
Series [3] has as its system Recombinant CEEH1. The settings on record: read-out: Recombinant CEEH1 IC50; PHOME as substrate; ref Harris et al. (2008); cited from earlier work.
Series [4] deals with T1, Recombinant SPEH1. Description: Fluorescent IC50 assay with PHOME as substrate, recombinant SPEH1. It is filed as biochemical.
A further series concerns SPEH1. Description: Phosphatase assay with AttoPhos, SPEH1. Type of series: biochemical, Strongylocentrotus purpuratus. The conditions noted are these: AttoPhos as substrate.
Series [5] concerns SPEH2. Description: Phosphatase assay with AttoPhos, SPEH2. Type of series: biochemical, Strongylocentrotus purpuratus. The conditions noted are these: AttoPhos as substrate.
Series [6] has as its target T1, Recombinant SPEH1. Briefly: Inhibition of recombinant SPEH1, [3H] t-DPPO as substrate. Type of series: biochemical. The settings on record: read-out: Recombinant SPEH1 IC50.
Series [7] concerns the target T1, Recombinant SPEH1. It is filed as biochemical.
In series [8] the test system is SPEH2. Briefly: Radiometric epoxide hydrolase assay with t-DPPO, recombinant SPEH2. It is filed as biochemical, Strongylocentrotus purpuratus. The settings on record: t-DPPO as substrate. An outline of the steps: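 Recombinant enzyme with a C-terminal six-histidine tag, expressed in baculovirus-infected Trichoplusia ni High Five cells (0.1 MOI, 72 h at 28°C). […] The radiometric assay used tritium-labelled t-DPPO as substrate, with enzyme at 0.3 µg/mL, and was terminated at 10 min.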

Series [9] deals with Recombinant CEEH1. The settings on record: ref Harris et al. (2008), cited from earlier work.
Another series has as its system Recombinant human sEH. The conditions noted are these: ref Morisseau et al. (2000), cited from earlier work.
Where [10] appears, read: t-DPPO as substrate, recombinant SPEH1.
[11] abbreviates: t-DPPO as substrate, recombinant CEEH1.
Where [12] appears, read: t-DPPO as substrate, recombinant human sEH.

SMILES strings stand for the structures. “Also recorded” adds a separate entry of the source. Read-outs that look alike come from different tables or passages of the source.

Consider `CCCCC/C=C\C/C=C\CC1OC1C/C=C\CCCC(=O)O` (stereo not drawn) [8,9-EET], for which the Specific activity on Recombinant SPEH1 [1] was 33 ± 7.2 nmol/min/mg; in the series on Recombinant CEEH1 [2], 45.2 ± 1.00 nmol/min/mg.
For the compound `CCCCCC=CCC1OC1CCCCCCCC(=O)O` (stereo not drawn) [9,10-EpOME, 9,10-epoxy-12-octadecenoate], the values for the Specific activity on Recombinant SPEH1 [1] and in the series on Recombinant CEEH1 [2] were 4800 ± 210 nmol/min/mg and 137 ± 1.77 nmol/min/mg, respectively.
In the case of `CCCCC/C=C\C[C@H]1O[C@H]1C/C=C\C/C=C\CCCC(=O)O` [11,12-EET], the Specific activity at Recombinant SPEH1 [1] is 490 ± 140 nmol/min/mg; in the series with Recombinant CEEH1 [2], 205 ± 15.3 nmol/min/mg.
With `CCCCCC1OC1C/C=C\C/C=C\C/C=C\CCCC(=O)O` (stereo not drawn) [14,15-EET], the results for the Specific activity on Recombinant SPEH1 [1] and with Recombinant CEEH1 [2] were 330 ± 64 nmol/min/mg and 615 ± 10.8 nmol/min/mg, respectively.
As usually defined, the IC50 is the midpoint of a concentration-inhibition curve. With `O=C(NC1CCCCC1)NC12CC3CC(CC(C3)C1)C2` [ACU, N-adamantyl-N′-cyclohexylurea], the IC50 with Recombinant CEEH1 [3] was 2500 ± 120 nM.
With `O=C(O)CCCCCCCCCCCNC(=O)NC12CC3CC(CC(C3)C1)C2` [AUDA, 12-(3-adamantane-1-yl-ureido)-dodecanoic acid], the IC50 at Recombinant SPEH1 [4] was 160 ± 13 nM; in the series with Recombinant CEEH1 [3] it was 27 ± 0.29 nM.
As to `O=P(O)(O)Oc1ccc2nc(-c3nc4ccccc4s3)sc2c1` [AttoPhos], the “Phosphatase activity of SPEH1 with AttoPhos” value in the series on SPEH1 is reported as “did not display phosphatase activity”. Moreover, in the series on SPEH2 [5], the “Phosphatase activity of SPEH2 with AttoPhos” value is “did not display phosphatase activity”.
For `CCCCCCCCCCCCNC(=O)NC1CCCCC1` [CDU, N-cyclohexyl-N′-dodecylurea], the IC50 in the series with Recombinant CEEH1 [3] was 160 ± 23 nM.
Regarding `CCNC(=O)NC1CCCCC1` [CEU, N-cyclohexyl-N′-ethylurea], the IC50 on Recombinant SPEH1 [6] and in the series on Recombinant CEEH1 [3] was above 50000 nM throughout.
On to `O=C(NC1CCCCC1)NC1CCCCC1` [DCU, N,N′-dicyclohexylurea], for which the IC50 in the series on Recombinant CEEH1 [3] was 41000 nM.
For orientation: Km means the substrate concentration at which the rate is half of its maximum. The term kcat denotes the maximal rate divided by the concentration of active sites. For `c1ccc(CC2OC2c2ccccc2)cc1` (stereo not drawn) [t-DPPO], the Michaelis-Menten constant (Km) on Recombinant SPEH1 [7] (setting [10]) was 35 ± 1.2 µM; in the series on Recombinant CEEH1 [9] (setting [11]), 160 ± 21 µM; in the series with Recombinant human sEH (setting [12]), 6.2 ± 0.6 µM. For the same compound, the kcat at Recombinant SPEH1 [7] (setting [10]) was 44 ± 0.71 s⁻¹; in the series on Recombinant CEEH1 [9] (setting [11]) it was 12 ± 0.5 s⁻¹; in the series on Recombinant human sEH (setting [12]) it was 4.3 ± 0.3 s⁻¹. For the same compound, the Specific activity is 3100 ± 270 nmol/min/mg at Recombinant SPEH1 [7] (t-DPPO as substrate, recombinant SPEH1, adjusted for estimated purity); 3000 ± 230 nmol/min/mg with Recombinant CEEH1 [9] (setting [11]); 4500 ± 200 nmol/min/mg in the series on Recombinant human sEH (setting [12]). Besides, the kcat/Km ratio is listed as 1.3 on Recombinant SPEH1 [7] (t-DPPO, SPEH1, unit not given); 0.07 with Recombinant CEEH1 [9] (t-DPPO, nematode enzyme, unit not given); 0.7 with Recombinant human sEH (t-DPPO, human enzyme, unit not given). In addition, the “EH activity of SPEH2 with t-DPPO” value in the series on SPEH2 [8] is “not active; also recorded: did not display activity”.
